Test [1] can be described thus: S. cerevisiae growth inhibition in permissive medium (OD615), pilot counter-assay for S. cerevisiae lifespan shortening project, permissive growth control (AID 705;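 active = growth inhibition above 25% in both replicates, a cutoff set 3 SD above the mean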). The settings on record: OD615, 24 h, at 10 µM, active compounds read high. The essentials:
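System – S. cerevisiae with engineered DeaD lifespan system · Buffer or medium – SC raffinose/galactose permissive medium · Schedule – cells pre-grown 4 h, then 24 h compound exposure, 30 °C humidified · Technique – culture turbidity as optical density at 615 nm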

The nature of test [2]: S. cerevisiae growth inhibition in restrictive medium, OD615, pilot screen, restrictive growth control, yeast lifespan reduction project (AID 706;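 active = growth inhibition above a set limit, 3 SD over mean compound inhibition, in both replicates, cut at about 43% in these data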;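 note: modified DeaD lifespan yeast strain shifted to restrictive glucose medium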). As to conditions: OD615, 48 h, at 10 µM, active compounds read high. The essentials:
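Material: engineered S. cerevisiae DeaD strain / Medium: glucose-based CSMM-D restrictive medium / Compound: single dose of 10 µM compound final, 0.25% DMSO / Timing: 4 h pre-incubation, 48 h exposure at 30 °C / Technique: OD615 absorbance reading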

Test [3] is described as follows: doxorubicin toxicity protection in MRP-1 cells – H69AR cells, CellTiter-Glo, duplicate, MRP-1 activator project, pilot screen (AID 807;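 active = viability increase at or above a cutoff of the median across tested compounds plus 3 SD, cut at about 8.5% in these data, passing the limit was not always enough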;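 note: compound pretreatment 18-22 h then 72 h combined with doxorubicin; 0% = doxorubicin alone and 100% = vehicle without doxorubicin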). The settings on record: H69AR viability with doxorubicin, CellTiter-Glo luminescence; at 10 µM; active compounds read high.
Test [4] in a line: viability of HCT116 without oncogenic beta-catenin – human colon tumor cells, pilot screen (AID 823;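 active = cell viability at or below a set limit in both duplicate runs, the limit being the all-compound median minus 4 SD, cut at about 23% in these data, passing the limit was not always enough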;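 note: 0% = wells killed by 20 µM Hyamine and 100% = untreated DMSO cell wells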). As to conditions: HCT116 beta-catenin knockout viability, CellTiter-Glo, 60 h; at 10 µM; active compounds read low. For orientation: ATP-based viability assays read luminescence as a measure of living cells.
Test [5] is described as follows: viability of PTEN-null HCT116 cells – cell-based, HCT116 clonal line, CellTiter-Glo, pilot screen (AID 824).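 Note: 0% = 20 µM Hyamine control and 100% = vehicle cell control.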 As to conditions: HCT116 PTEN-deleted viability, 60 h, at 10 µM, active compounds read low.
Test [6] can be described thus: RAM pathway blockade in budding yeast – dse1pr::URA3 reporter, 5-FOA selection, pilot screen (AID 869;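 active = inhibition over a set limit, the all-compound mean plus 3 SD, in both replicate runs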;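 note: 0% = DMSO wells with no growth and 100% = 10 µM 1-NA-PP1 with full growth; RAM network block rescues cells from 5-FOA so hits raise OD615 growth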). The settings on record: S. cerevisiae dse1pr::URA3 5-FOA growth, OD615, 2 d; at 10 µM; active compounds read high; strain carries analog-sensitive mutant Cbk1 kinase.
Test [7] is described as follows: RAM signaling pathway blockade in yeast – S. cerevisiae, Pdr1DBD-CYC8 efflux-inhibited sensitized strain, primary screen (AID 1298;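 active = RAM network inhibition above 8.4% in each of two replicates, 3 SD over the compound average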;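 note: 0% = DMSO untreated cells without growth and 100% = 10 µM 1-NA-PP1 full growth; higher means more yeast growth rescued from 5-FOA killing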). As to conditions: S. cerevisiae cbk1-as DSE1-URA3 strain, 5-FOA growth OD615, 2 d; at 50 µM; active compounds read high.

Unmarked numbers belong to inactive results. Results filed as inconclusive are left out. The source made the active and inactive calls.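 Rule for the calls, unless noted: active = viability at or below 27.92% in each of two runs, the all-compound median minus 4 SD; inconclusive = no clear call, values can overlap the other calls; inactive = the rest.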

Regarding `CCc1ncc(C(=O)c2ccc(OC)cc2)n1C`, the growth inhibition is 1.37% in test [1] and -0.315% in test [2]. In test [3], the viability increase was 3.42%. The viability (in general, a read-out of living cells in per cent, often relative to untreated cells) in test [4] was 105%; in test [5] it was 104%. Further, in test [6], the inhibition (usually the change of the read-out against control, counted positive when it falls) was 0.225%. Also, the RAM network inhibition in test [7] is 5.28%.
For the molecule `CC1CCCC(C)N1CCCNC(=O)Cn1cc2c(n1)CCCC2` (stereo unspecified), the growth inhibition in test [1] was 9.32%; in test [2], 6.46%. The viability increase in test [3] is -1.41%. In addition, the viability in test [4] was 95.7%; in test [5] it was 92.5%. Further, the inhibition in test [6] is -0.06%. The RAM network inhibition in test [7] is 6.61%.
For `CCOC(=O)N1CCN(C(=O)c2cc3c(-c4ccc(Cl)cc4)nn(C)c3s2)CC1`, the figures for the growth inhibition in test [1] and in test [2] were -5.13% and 4.77%, respectively. Further, in test [3], the viability increase is -6.02%. The viability is 55.8% in test [4] and 49.2% in test [5]. Further, the inhibition in test [6] is 0.47%. Moreover, in test [7], the RAM network inhibition is 1.8%.
Turning to `O=C1C2C3c4ccccc4C(c4ccccc43)C2C(=O)N1Cc1ccco1` (stereo unspecified), the growth inhibition in test [1] was -2.21%; in test [2], 5.63%. For the same molecule, the viability increase in test [3] was -3.21%. Besides, the results for the viability in test [4] and in test [5] were 97% and 93.4%, respectively. Besides, in test [6], the inhibition was 0%. Further, the RAM network inhibition in test [7] is 4.51%.
On to `O=C(CN(C1CCCCC1)S(=O)(=O)c1ccc(F)cc1)NCCCO`, for which the growth inhibition in test [1] was -6.21%; in test [2], 2.23%. Also, the viability increase in test [3] was -0.51%. Moreover, the viability in test [4] is 103%; in test [5], 98.1%. In test [6], the inhibition is 1.75%. Further, in test [7], the RAM network inhibition was 1.27%.
As for `O=C(NCCCc1ccccc1)C1CCN(c2nnc(-n3cccc3)s2)CC1`, the growth inhibition in test [1] was -1.03%; in test [2] it was 0.98%. For the same molecule, in test [3], the viability increase is 3.79%. Moreover, the values for the viability in test [4] and in test [5] were 93.3% and 97%, respectively. Besides, the inhibition in test [6] is 0.175%. The RAM network inhibition in test [7] was 5.38%.
With `Cc1ccc(S(=O)(=O)N(C)CCCC(=O)N2CCOCC2)cc1`, the results for the growth inhibition in test [1] and in test [2] were -17.3% and -6.47%, respectively. The viability increase in test [3] is -1.27%. Also, the viability in test [4] was 101%; in test [5], 96.1%. In addition, the inhibition in test [6] was 1.17%. Moreover, in test [7], the RAM network inhibition is 3.03%.
Turning to `Cc1cccc(OCC(=O)Nc2ccc3c(c2)OCO3)c1C`, the figures for the growth inhibition in test [1] and in test [2] were -5.98% and -2.99%, respectively. For the same molecule, the viability increase in test [3] was -0.26%. Moreover, the viability in test [4] and in test [5] was 103% throughout. In addition, the inhibition in test [6] was 1.77%. In addition, the RAM network inhibition in test [7] was 7.79%.
Regarding `COc1ccc(CNC(=O)CCCNS(=O)(=O)c2cccc3nonc23)cc1`, the growth inhibition in test [1] is 1.99%; in test [2], -22.1%. The viability increase in test [3] was -2.08%. The results for the viability in test [4] and in test [5] were 92.3% and 96.7%, respectively. Moreover, the inhibition in test [6] was 1.31%. Moreover, in test [7], the RAM network inhibition is 7.37%.
Turning to `CCOC(=O)C1=C(C)NC(=O)NC1c1cn(-c2ccccc2)nc1-c1cccs1` (stereo unspecified), the growth inhibition is -10.2% in test [1] and -0.16% in test [2]. Also, the viability increase in test [3] was -0.43%. In addition, the viability in test [4] was 75.2%; in test [5], 72.2%. Also, the inhibition in test [6] is 1.46%. In addition, in test [7], the RAM network inhibition is 3.87%.
For `CCOC(=O)c1c(-c2ccc(C)o2)csc1N`, the growth inhibition in test [1] was 4.88%; in test [2], 0.615%. Moreover, the viability increase in test [3] was -2.73%. Moreover, the viability is 97% in test [4] and 93.8% in test [5]. In test [6], the inhibition was 1.57%. The RAM network inhibition in test [7] was 4.1%.
`O=C(Nc1nnc(-c2cccs2)o1)c1cccc(C(F)(F)F)c1`: the growth inhibition in test [1] was -14.9%; in test [2], 7.83%. Moreover, the viability increase in test [3] is -0.12%. Besides, the viability in test [4] was 15.5% (active); in test [5], 19.5% (active). In addition, the inhibition in test [6] was 1.56%. The RAM network inhibition in test [7] is 3.02%.
Regarding `O=C(Nc1nnc(-c2ccccc2)o1)c1nc2ccccc2s1`, the growth inhibition in test [1] is -9.03%; in test [2], 10.3%. Also, the viability increase in test [3] is -3.96%. The viability in test [4] is 93.8%; in test [5], 88.8%. Also, in test [6], the inhibition is 1.39%. In addition, in test [7], the RAM network inhibition is 0.11%.
`Cc1[nH]nc2c1/C(=N\O)CC(C)(C)C2`: the growth inhibition was 12.7% in test [1] and -8.1% in test [2]. Besides, the viability increase in test [3] is -2%. The figures for the viability in test [4] and in test [5] were 94.2% and 98.1%, respectively. In test [6], the inhibition was 1.48%. Moreover, the RAM network inhibition in test [7] was -1.33%.
Regarding `COC(=O)c1c(NC(=O)CCN2CCOCC2)sc2c1CCCC2`, the growth inhibition in test [1] is -1.47%; in test [2], -2.81%. Besides, the viability increase in test [3] is -6.91%. Moreover, the viability in test [4] was 88.4%; in test [5] it was 89.7%. Further, the inhibition in test [6] is 0.935%. For the same molecule, the RAM network inhibition in test [7] was 4.32%.
For the molecule `C/C(=C1/SC(N2CCOCC2)=NC1=O)c1ccc(Br)cc1`, the growth inhibition in test [1] was -1.67%; in test [2] it was 3.21%. For the same molecule, the viability increase in test [3] was -1.99%. For the same molecule, the figures for the viability in test [4] and in test [5] were 94.5% and 101%, respectively. In addition, the inhibition in test [6] is 1.26%. For the same molecule, the RAM network inhibition in test [7] was 0.72%.
As for `C=C(C)Cn1c(SCC(=O)O)nc2c1c(=O)[nH]c(=O)n2C`, the growth inhibition is -15.9% in test [1] and -14% in test [2]. Moreover, the viability increase in test [3] is 1.02%. The viability in test [4] was 96.7%; in test [5], 98.8%. Also, the inhibition in test [6] was 0.63%. The RAM network inhibition in test [7] was 3.24%.
For the molecule `CC(=O)Nc1ccc(NC2(C)C(=O)c3ccccc3C2=O)cc1`, the growth inhibition in test [1] was -0.27%; in test [2], -3.77%. Further, in test [3], the viability increase was -1.88%. Further, the viability was 99.4% in test [4] and 102% in test [5]. For the same molecule, the inhibition in test [6] was 1.94%. Also, the RAM network inhibition in test [7] was 1.23%.
